According to ChEMBL document CHEMBL4613273, “Discovery of Aryl Formyl Piperidine Derivatives as Potent, Reversible, and Selective Monoacylglycerol Lipase Inhibitors” (J Med Chem, 2020):
The source made the active and inactive calls. The rule behind the calls is not given here.

Tests used:
Cannabinoid receptor 1 [1] = target: T1, Cannabinoid receptor 1 (Homo sapiens, UniProt P21554); test: Inhibition of CB1 receptor (unknown origin) expressed in Flpin-CHO cells at 10 uM incubated for 10 mins by Eu-cAMP tracer based cAMP accumulation assay relative to control
[2] = Cmax in Sprague-Dawley rat brain at 10 mg/kg, ig measured over 5 to 720 mins post dose by LC-MS/MS analysis
Cannabinoid receptor 2 [3] = target: T2, Cannabinoid receptor 2 (Homo sapiens, UniProt P34972); test: Inhibition of CB2 receptor (unknown origin) expressed in Flpin-CHO cells incubated for 10 mins by Eu-cAMP tracer based cAMP accumulation assay; format: functional, cell-based
Cannabinoid receptor 1 [4] = target: T1, Cannabinoid receptor 1; test: Inhibition of CB1 receptor (unknown origin) expressed in Flpin-CHO cells incubated for 10 mins by Eu-cAMP tracer based cAMP accumulation assay; format: functional, cell-based
[5] = Half life in Sprague-Dawley rat plasma at 10 mg/kg, ig measured over 1 to 300 mins post dose by LC-MS/MS analysis; format: ADME, organism-based; details: po
[6] = Half life in Sprague-Dawley rat brain at 10 mg/kg, ig measured over 5 to 720 mins post dose by LC-MS/MS analysis
Monoglyceride lipase [7] = target: T3, Monoglyceride lipase (Homo sapiens, UniProt Q99685); test: Inhibition of human recombinant MAGL pre-incubated for 5 mins before MAGL substrate addition and further incubated for 10 mins
T3 sequence (Q99685 whole entry): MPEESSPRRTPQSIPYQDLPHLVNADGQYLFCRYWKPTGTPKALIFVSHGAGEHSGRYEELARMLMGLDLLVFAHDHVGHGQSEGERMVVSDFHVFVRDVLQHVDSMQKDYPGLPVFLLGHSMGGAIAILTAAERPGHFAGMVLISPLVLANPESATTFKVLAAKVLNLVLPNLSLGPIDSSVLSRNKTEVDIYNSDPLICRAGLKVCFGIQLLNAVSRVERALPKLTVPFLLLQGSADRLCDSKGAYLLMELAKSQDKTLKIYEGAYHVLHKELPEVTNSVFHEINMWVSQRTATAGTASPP

[8] = AUC (0 to t) in Sprague-Dawley rat plasma at 10 mg/kg, ig measured over 1 to 300 mins post dose by LC-MS/MS analysis; format: ADME, organism-based; details: in vivo, po
[9] = AUC (0 to t) in Sprague-Dawley rat plasma at 10 mg/kg, iv measured over 1 to 300 mins post dose by LC-MS/MS analysis; format: ADME, organism-based; details: in vivo
[10] = target: T4, Fatty-acid amide hydrolase 1 (Homo sapiens, UniProt O00519); test: Inhibition of human recombinant FAAH pre-incubated for 5 mins before substrate addition and further incubated for 30 mins by fluorescence assay
T4 sequence (O00519 whole entry): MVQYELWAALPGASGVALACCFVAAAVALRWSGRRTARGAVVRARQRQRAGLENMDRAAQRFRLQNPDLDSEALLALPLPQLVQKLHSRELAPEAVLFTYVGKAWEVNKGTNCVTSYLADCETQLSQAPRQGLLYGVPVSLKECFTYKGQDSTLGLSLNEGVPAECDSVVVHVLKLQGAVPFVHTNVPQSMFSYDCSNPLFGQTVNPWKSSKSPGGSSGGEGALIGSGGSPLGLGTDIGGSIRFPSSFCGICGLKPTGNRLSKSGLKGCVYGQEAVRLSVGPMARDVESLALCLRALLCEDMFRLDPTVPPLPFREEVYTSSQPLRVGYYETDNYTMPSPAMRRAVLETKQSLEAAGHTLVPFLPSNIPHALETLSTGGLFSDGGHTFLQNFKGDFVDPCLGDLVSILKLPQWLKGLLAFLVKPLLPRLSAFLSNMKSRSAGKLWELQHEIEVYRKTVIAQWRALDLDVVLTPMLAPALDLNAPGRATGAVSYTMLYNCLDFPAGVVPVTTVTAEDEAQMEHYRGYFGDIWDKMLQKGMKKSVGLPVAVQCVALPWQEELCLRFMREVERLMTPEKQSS

[11] = target: T5, Fatty-acid amide hydrolase 1 (Homo sapiens) (UniProt O00519); test: Inhibition of human recombinant FAAH at 100 uM pre-incubated for 5 mins before substrate addition and further incubated for 30 mins by fluorescence assay relative to control
T5 sequence (whole entry): T4 sequence (O00519 whole entry)

[12] = Stability in mouse liver microsomes assessed as parent compound remaining level at 100 uM pre-incubated for 5 mins before NADPH addition and measured after 60 mins by UPLC-MS/MS analysis; format: ADME, Microsome; details: read-out: Stability
Method in brief: (§1)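 Liver microsomes from human, mouse and rat were incubated with the compound. Remaining parent compound was followed at several time points up to 60 min and expressed as percent remaining.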

Mus musculus [13] = test: Antidepressant activity in ICR mouse model of reserpine-induced depression assessed as reduction in fear at 4 to 16 mg/kg, sc for 6 days followed by reserpine injection 2 hrs after last compound dose and measured after 2 hrs; format: functional, organism-based
Method in brief: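 In mice, depression was induced with reserpine 4 mg/kg, and the compound was given s.c. at 4, 8 or 16 mg/kg. Controls received phosphate buffer alone. Awakening, finger contact, fear, head touch, autonomous movement, straight and eyelid closure were scored. Data are mean ± SD of 3 independent experiments.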

Cannabinoid receptor 2 [14] = target: T2, Cannabinoid receptor 2; test: Inhibition of CB2 receptor (unknown origin) expressed in Flpin-CHO cells at 10 uM incubated for 10 mins by Eu-cAMP tracer based cAMP accumulation assay relative to control
[15] = Stability in human liver microsomes assessed as parent compound remaining level at 100 uM pre-incubated for 5 mins before NADPH addition and measured after 60 mins by UPLC-MS/MS analysis; format: ADME, Microsome; details: read-out: Stability
Method in brief: as §1

Monoglyceride lipase [16] = target: T3, Monoglyceride lipase; test: Competitive inhibition of human recombinant MAGL at 31.25 nM to 125 nM pre-incubated for 5 mins before MAGL substrate addition and further incubated for 10 mins
Method in brief: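 Mode of inhibition was assessed from Michaelis–Menten kinetics run at several inhibitor concentrations. Enzyme activity was plotted against substrate concentration and fitted to a mixed-model inhibition (competitive, uncompetitive and noncompetitive terms), giving Vmax, Km and α.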

[17] = Stability in rat liver microsomes assessed as parent compound remaining level at 100 uM pre-incubated for 5 mins before NADPH addition and measured after 60 mins by UPLC-MS/MS analysis; format: ADME, Microsome; details: read-out: Stability
Method in brief: as §1

[18] = Bioavailability (0 to infinity) in Sprague-Dawley rat plasma at 10 mg/kg, ig measured over 1 to 300 mins post dose by LC-MS/MS analysis
Homo sapiens = species on record: Homo sapiens; test: Selectivity index, ratio of IC50 for inhibition of human recombinant FAAH to IC50 for inhibition of human recombinant MAGL
[19] = AUC (0 to infinity) in Sprague-Dawley rat plasma at 10 mg/kg, ig measured over 1 to 300 mins post dose by LC-MS/MS analysis; format: ADME, organism-based; design: dose 10 mg/kg, route […], time infinity; details: in vivo, po
Mus musculus [20] = test: Antidepressant activity in ICR mouse model of reserpine-induced depression assessed as immobility time at 5 mg/kg, ig by tail suspension test (reference value: 132.38 +/- 44.51 secs); format: functional

T1 sequence (P21554 whole entry): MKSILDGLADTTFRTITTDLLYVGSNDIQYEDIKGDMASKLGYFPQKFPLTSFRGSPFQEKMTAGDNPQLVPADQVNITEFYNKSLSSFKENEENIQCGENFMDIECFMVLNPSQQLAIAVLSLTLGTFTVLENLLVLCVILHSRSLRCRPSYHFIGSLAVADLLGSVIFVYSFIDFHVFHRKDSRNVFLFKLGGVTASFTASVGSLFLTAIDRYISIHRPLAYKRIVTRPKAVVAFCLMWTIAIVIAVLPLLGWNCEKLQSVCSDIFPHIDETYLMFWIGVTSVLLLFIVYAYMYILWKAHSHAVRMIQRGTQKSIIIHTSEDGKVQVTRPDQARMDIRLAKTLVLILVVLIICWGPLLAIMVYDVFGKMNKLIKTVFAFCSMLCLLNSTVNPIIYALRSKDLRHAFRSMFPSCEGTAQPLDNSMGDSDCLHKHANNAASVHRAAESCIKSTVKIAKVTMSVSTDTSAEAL
T2 sequence (P34972 whole entry): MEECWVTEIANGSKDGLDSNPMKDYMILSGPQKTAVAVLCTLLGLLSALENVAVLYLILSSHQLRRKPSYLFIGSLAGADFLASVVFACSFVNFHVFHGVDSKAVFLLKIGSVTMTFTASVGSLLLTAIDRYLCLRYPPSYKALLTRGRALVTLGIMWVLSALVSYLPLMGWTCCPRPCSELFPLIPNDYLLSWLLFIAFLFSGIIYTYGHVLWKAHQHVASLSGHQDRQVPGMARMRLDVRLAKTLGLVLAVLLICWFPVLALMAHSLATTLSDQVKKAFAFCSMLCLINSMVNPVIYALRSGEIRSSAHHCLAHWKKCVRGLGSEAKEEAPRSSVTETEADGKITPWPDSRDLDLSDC

For `O=C(Nc1cccc(Cl)c1)C1CCN(C(=O)c2ccc3ccccc3c2)CC1`, which inhibition (Cannabinoid receptor 1 [1]) is on record?
The inhibition was 29.7%.

What about the Cmax [2] of the same molecule?
Its Cmax is 16.6 ng/mL.

What about the EC50 (Cannabinoid receptor 2 [3]) of the same molecule?
The EC50 was > 10000 nM.

And the EC50 (Cannabinoid receptor 1 [4])?
Its EC50 is > 10000 nM.

What about the half-life [5] of the same molecule?
Its half-life is 4.96 h.

What about the half-life [6] of the same molecule?
Its half-life is 2.44 h.

What about the IC50 (Monoglyceride lipase [7]) of the same molecule?
The IC50 was 14.7 nM.

What about the AUCt [8] of the same molecule?
The AUCt was 9913.54 µg·min/L.

And the AUCt [9]?
The AUCt was 80893 µg·min/L.

And the IC50 [10]?
The IC50 was > 100000 nM.

And the inhibition [11]?
The inhibition was 41.3%.

And the remaining at 1 h, 100 µM [12]?
The remaining at 1 h, 100 µM was 57.9%.

What about the Activity (Mus musculus [13]) of the same molecule?
Its Activity is “Active”.

What about the inhibition (Cannabinoid receptor 2 [14]) of the same molecule?
The inhibition was 20.4%.

And the remaining at 1 h, 100 µM [15]?
Its remaining at 1 h, 100 µM is 88.5%.

What about the Ki (Monoglyceride lipase [16]) of the same molecule?
The Ki was 13.4 nM.

And the remaining at 1 h, 100 µM [17]?
Its remaining at 1 h, 100 µM is 17.3%.

And the bioavailability [18]?
Its bioavailability is 21.6%.

What about the Ratio IC50 (Homo sapiens) of the same molecule?
Its Ratio IC50 is 6780.

What about the AUC [19] of the same molecule?
The AUC was 17791.86 µg·min/L.

What about the Time (Mus musculus [20]) of the same molecule?
The Time was 89.87 s.
